Screens: PubChem BioAssay, several laboratories
Sampled rows, rich in hits. Any-hit rate of the full collection: about 2.2%.
ARFGAP1 inh: inhibitors of rat ARFGAP1; Q62848; Arfgap1-stimulated ARF1 GTP hydrolysis, GDP FP detection; inhibition, % at 16.5 µM; 360,000 compounds, 0.26% hits; AID 651572;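 active means inhibition above a per-plate limit, mean inhibition of low control wells plus 3 SD, cut at about 25% in these data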;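 further: 0% = DMSO wells with enzyme and 100% = wells lacking Arfgap1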
Target sequence (Q62848 1-136 limits assumed): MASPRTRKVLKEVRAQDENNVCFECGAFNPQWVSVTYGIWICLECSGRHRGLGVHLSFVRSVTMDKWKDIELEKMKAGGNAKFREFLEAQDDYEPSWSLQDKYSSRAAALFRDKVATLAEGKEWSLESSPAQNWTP
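Material – truncated rat Arfgap1 GAP domain · Buffer or medium – HEPES-based buffer, pH 7.5 · Reagent – human ARF1(Δ1-17)-GTP substrate · Dosing – 16.5 µM single point, 1.26% DMSO · Schedule – GTP hydrolysis reaction 2 h at 25 °C · Technique – GDP detection by fluorescence polarization · Benchmarks – No-Arfgap1 wells (100%) versus DMSO full-reaction wells (0%) · Repeats – single replicate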
ASAP1 inh: inhibitors of human ASAP1 ArfGAP activity; Q9ULH1; 360,000 compounds, 0.19% hits; ASAP1-stimulated ARF1 GTP hydrolysis, GDP FP detection; inhibition, % at 16.5 µM; AID 624377; in the data active means inhibition above about 25%;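 further: 0% = vehicle with enzyme and substrate and 100% = no enzyme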
Target sequence (Q9ULH1 325-724 limits assumed): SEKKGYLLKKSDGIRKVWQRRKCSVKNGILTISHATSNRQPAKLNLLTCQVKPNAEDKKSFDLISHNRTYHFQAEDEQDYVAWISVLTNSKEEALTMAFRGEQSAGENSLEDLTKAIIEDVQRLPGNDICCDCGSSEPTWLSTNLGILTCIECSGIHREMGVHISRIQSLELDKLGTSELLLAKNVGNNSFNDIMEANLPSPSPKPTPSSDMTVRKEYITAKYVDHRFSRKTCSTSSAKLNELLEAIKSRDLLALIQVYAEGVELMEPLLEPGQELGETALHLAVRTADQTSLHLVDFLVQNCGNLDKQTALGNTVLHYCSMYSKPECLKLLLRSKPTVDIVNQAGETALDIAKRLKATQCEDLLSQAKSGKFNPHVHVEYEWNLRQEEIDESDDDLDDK
rCAG RNA binder: r(CAG) repeat RNA binding; TO-PRO-1 dye displacement fluorescence; inhibition, % at 3 µM; 370,000 compounds, 1.3% hits;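 active means inhibition above the plate cutoff, the mean of all test compounds on that plate plus 3 SD, cut at about 35% in these data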;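 further: 0% = DMSO alone and 100% = 100 µM mitoxantrone as full dye displacement; higher means more dye released from RNA so lower well fluorescence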
NadD block: inhibitors of Staphylococcus aureus NadD; inhibition, % at 20 µM; 360,000 compounds, 0.78% hits; AID 602399; purified NadD enzyme, colorimetric absorbance read-out; in the data active means inhibition above about 26%
NadD conf: confirmation of Staphylococcus aureus NadD inhibitors; shares compounds with NadD block; purified S. aureus NadD, colorimetric enzyme assay; inhibition, % at 20 µM; 2,000 compounds, 13% hits; AID 624309; in the data active means inhibition mostly above about 42%, no sharp cut-off; inactive means mostly below about 42%
* = called active by the depositor; · = no result given.

SMILES	ARFGAP1 inh	ASAP1 inh	rCAG RNA binder	NadD block	NadD conf
Nc1nonc1-n1nnc(C(=O)N/N=C/c2ccc(Br)cc2)c1CSC1=NCCS1	8.6	24.6	8.2	31.9*	27.5
Cc1ccc(C(=O)C(C)[n+]2cccc(C(N)=O)c2)cc1 (centres undefined)	5.8	14.9	-0.9	-8.9	·
COc1ccc(C)cc1-n1nnnc1SCC(=O)c1ccc2c(c1)OCCO2	-0.4	5.7	0.3	-12.7	·
O=c1[nH]c(C2CCCN(S(=O)(=O)c3cccc(Cl)c3)C2)nc2c1nnn2Cc1ccc2c(c1)OCCO2 (centres undefined)	-0.3	6.8	4.8	58.3*	57.3*
COc1cc(/C=C2\SC(=O)N(CC(=O)Nc3cccc(C)c3)C2=O)cc([N+](=O)[O-])c1O	1.4	6.7	26.5	40.8*	6.0
Cc1ccc(-c2nc3ccc([N+](=O)[O-])cc3[nH]2)cc1	-5.5	9.7	3.6	-9.2	·
Cc1ccc(N2C(=O)C(c3c(C)[nH]n(-c4ccccc4)c3=O)(C(F)(F)F)C3=C2CC(C)(C)CC3=O)cc1 (centres undefined)	-1.2	-7.1	7.0	9.9	·
CNC(=S)NNC(=O)c1oc2nc(-c3ccccc3)cc(C)c2c1N	2.2	-5.2	6.1	2.0	·
COC(=O)[C@]12C[C@H](CC(=O)N3CCN(C(=O)c4ccco4)CC3)C(=O)N(Cc3ccc4c(c3)OCO4)C1=C[C@H](C(C)C)O[C@@H]2C1CC1	·	·	6.3	·	·
N#C/C(=C/c1cn(-c2ccccc2)nc1-c1cccc(S(=O)(=O)N2CCCC2)c1)C(=O)NCc1ccco1	9.5	5.2	24.0	45.6*	48.6*
Cn1cnnc1Sc1cc(N2CCN(S(=O)(=O)c3ccc(Cl)c(Cl)c3)CC2)ccc1[N+](=O)[O-]	4.4	-3.5	5.6	42.1*	10.4
CC1CCN(S(=O)(=O)c2ccc(C(=O)Nc3ccccc3-c3nc4ccccc4[nH]3)cc2)CC1	14.4	5.7	8.1	28.6*	3.6
O=C(O)c1ccc(NS(=O)(=O)c2ccc(N3CCCC3)c([N+](=O)[O-])c2)cc1	2.4	-5.3	2.3	-1.7	·
O=C(/C=C/Nc1ccc(S(=O)(=O)Nc2ncccn2)cc1)c1ccc(Cl)c(Cl)c1	-3.4	-13.2	6.5	39.8*	3.4
O=C(NCc1cccc2ccccc12)C1CCCN(c2nc3ccccc3o2)C1 (centres undefined)	·	·	3.1	·	·
N#Cc1ccc(/C=C2\CC3(OC(=O)C4CCCCC4)CCCN2C3)cc1 (centres undefined)	·	·	3.7	·	·
O=S1(=O)N[C@H](Cc2ccccc2)COc2cc(Br)ccc21	7.1	10.3	4.9	·	·
O=C(O)c1cccc2c1-c1ccccc1/C2=N\Nc1ccccc1	6.9	8.4	28.8	-5.0	·
Cc1ccccc1COc1ccc(/C(O)=C2/C(=O)C(=O)N(CCCn3ccnc3)C2c2ccco2)cc1 (centres undefined)	-1.1	0.1	15.4	31.3*	53.4*
Nc1nonc1-c1nc2ccccc2n1CC(=O)N/N=C\c1ccc(-c2ccc(Cl)cc2)o1	6.2	9.2	3.0	41.5*	8.6
C#CCCc1cocc1/C=[N+](\[O-])c1ccc(C(=O)OCC)cc1	1.4	0.3	32.0	42.0*	31.0
O=C(NNS(=O)(=O)c1ccc2ccccc2c1)c1cc(-c2ccccn2)nc2ccccc12	0.2	-10.7	20.1	45.4*	49.2*
COc1cc2nc(N(CCCN(C)C)C(=O)c3ccc(S(=O)(=O)N4CCc5ccccc54)cc3)sc2cc1OC	9.8	-0.2	2.3	33.7*	20.8
Cc1ccc(-c2cc(-c3ccco3)c3c(N)c(C(=O)NN)oc3n2)cc1	9.8	-17.7	17.7	27.8*	1.1
Cc1ccc(C(=O)Nc2nc(-c3ccccn3)cs2)cc1S(=O)(=O)N1CCOCC1	12.4	1.8	8.4	30.8*	22.1
SMILES	ARFGAP1 inh	ASAP1 inh	rCAG RNA binder	NadD block	NadD conf
C=CCn1c(O)c(C2=c3ccccc3=NC2=O)s/c1=N/c1nccs1	-22.2	-1.3	13.3	32.8*	4.4
Cc1cc2cc(CNS(=O)(=O)c3ccc4ccccc4c3)ccc2n1C	7.3	6.7	17.3	35.1*	33.5
O=C(C1CCCN(S(=O)(=O)c2ccc(Br)s2)C1)N1CCN(Cc2ccccc2)CC1 (centres undefined)	·	·	1.5	·	·
Cc1cc(C)n(-c2cc(N3CCN(S(=O)(=O)c4ccc5ccccc5c4)CC3)ccc2[N+](=O)[O-])n1	-2.7	-0.2	7.1	50.1*	41.1
COc1ccccc1C(=O)NNC(=S)NC(=O)c1sc2ccccc2c1Cl	7.8	0.5	4.0	64.3*	11.3
Cc1ccc(OCc2ccc(C(=O)Nc3nc4ccccc4n3Cc3ccccc3)o2)c([N+](=O)[O-])c1	5.2	-5.6	1.9	34.0*	7.0
Cc1cc2nc(-c3ccc(SCC(=O)Nc4ccc5c(c4)OCCO5)nc3)[nH]c2cc1C	9.7	1.5	-1.9	29.7*	20.4
CCOC(=O)c1ccc(NC(=O)CCNC(=O)c2ccc([N+](=O)[O-])cc2)cc1	-3.8	-10.3	1.3	-5.3	·
COC(=O)[C@]12C[C@H](CC(=O)NCCCCc3ccccc3)C(=O)N(CCc3ccc(OC)c(OC)c3)C1=C[C@H](C(C)(C)C)O[C@@H]2C	·	·	4.0	·	·
COc1ccc(CC(N)c2csc(NC(=O)Nc3ccc(OC)cc3)n2)cc1 (centres undefined)	-2.9	7.2	34.1	15.4	·
CCCOc1ccc(C2C(C(=O)c3cc4ccccc4o3)=C(O)C(=O)N2c2cc(C)on2)cc1 (centres undefined)	-18.8	-1.7	31.3	10.4	·
COc1ccccc1NS(=O)(=O)c1cccc(C(=O)N/N=C/c2cn(-c3ccccc3)nc2-c2ccccc2)c1	3.4	-1.9	14.8	32.6*	25.1
Cc1oc2ccc(NS(=O)(=O)c3ccc(C(C)(C)C)cc3)cc2c1C(=O)Nc1ccccc1	1.4	-3.8	16.3	32.7*	33.9
COC(=O)C1=C(C)N(Cc2ccc(C(F)(F)F)cc2)C(=NCc2ccc3c(c2)OCO3)NC1c1cccc(Cl)c1 (centres undefined)	12.5	6.9	6.2	·	·
O=c1c(C(c2ccc(Cl)cc2)c2c(O)nc3n(c2=O)CCS3)c(O)nc2n1CCS2	-15.1	3.8	11.1	-2.3	·
COc1ccccc1-c1cc(C(=O)Nc2sc3c(c2C#N)CCC(C)C3)c2ccccc2n1 (centres undefined)	1.3	6.8	12.0	54.5*	19.2
Cc1cc(C(=O)N/N=C/c2cc(Br)cc(Br)c2OC(=O)c2cccc(F)c2)n[nH]1	-1.2	-2.7	11.9	31.9*	12.6
CCCCN(C(=O)c1c(C)noc1C)c1c(N)n(CCCC)c(=O)[nH]c1=O	0.3	7.4	2.2	-0.9	·
O=C(N/N=C/c1ccc(Cl)c([N+](=O)[O-])c1)c1cc(-c2ccc3c4c(cccc24)CC3)n[nH]1	-0.1	1.5	8.1	51.2*	0.9
Cc1[nH]c2ccc(C(=O)NCCCN3CCCCCC3)cc2c1C	4.3	1.8	1.2	29.3*	7.0
N#CCCN(CCC#N)S(=O)(=O)c1ccc(C(=O)Nc2nc(-c3ccccc3)c(C(=O)c3ccccc3)s2)cc1	-6.0	-4.6	8.8	35.7*	1.1
